Test results as given in ChEMBL document CHEMBL3414543, “Novel series of benzoquinones with high potency against 5-lipoxygenase in human polymorphonuclear leukocytes” (Eur J Med Chem, 2015).

Tests used:
[1] = target: T1, Polyunsaturated fatty acid 5-lipoxygenase (Homo sapiens, UniProt P09917); test: Inhibition of 5-LOX in A23187-stimulated human blood PMNL assessed as reduction in lipoxygenase products formation pre-incubated for 15 mins followed by stimulation with A23187 for 10 mins by RP-HPLC based cell based assay
T1 sequence (P09917 whole entry): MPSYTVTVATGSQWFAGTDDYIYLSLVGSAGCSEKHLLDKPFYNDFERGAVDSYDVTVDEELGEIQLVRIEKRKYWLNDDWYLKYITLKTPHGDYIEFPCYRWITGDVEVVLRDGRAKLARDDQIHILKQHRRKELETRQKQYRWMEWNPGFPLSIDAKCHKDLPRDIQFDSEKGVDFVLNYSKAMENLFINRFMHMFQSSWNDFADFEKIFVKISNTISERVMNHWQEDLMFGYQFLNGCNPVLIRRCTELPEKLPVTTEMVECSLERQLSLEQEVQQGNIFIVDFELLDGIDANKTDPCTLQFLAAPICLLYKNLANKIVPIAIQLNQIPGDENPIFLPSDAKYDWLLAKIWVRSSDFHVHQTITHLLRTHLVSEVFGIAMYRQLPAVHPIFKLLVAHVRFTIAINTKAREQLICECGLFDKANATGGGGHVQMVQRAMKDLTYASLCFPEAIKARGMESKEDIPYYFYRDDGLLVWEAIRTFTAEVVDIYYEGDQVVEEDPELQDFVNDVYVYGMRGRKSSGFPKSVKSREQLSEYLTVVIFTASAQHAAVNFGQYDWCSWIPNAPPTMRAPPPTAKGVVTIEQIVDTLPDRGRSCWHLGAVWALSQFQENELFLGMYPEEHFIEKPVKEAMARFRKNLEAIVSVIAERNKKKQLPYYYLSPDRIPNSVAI
How it was run: (§1)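 Human PMNL (5 × 10⁶ in 1 ml PBS pH 7.4, 1 mg/ml glucose, 1 mM CaCl₂), preincubated 15 min at 37 °C with compound or 0.1% DMSO, then stimulated 10 min at 37 °C with A23187, with or without AA. 5-LO products measured. Values are mean ± S.E. of 3–4 independent experiments. IC₅₀ read graphically from 4–5 concentrations.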

[2] = target: T2, Polyunsaturated fatty acid lipoxygenase ALOX15 (Homo sapiens) (UniProt P16050); test: Inhibition of 15-LOX-1 in human blood PMNL assessed as remaining activity by measuring 15-HETE synthesis at 10 uM
T2 sequence (whole entry): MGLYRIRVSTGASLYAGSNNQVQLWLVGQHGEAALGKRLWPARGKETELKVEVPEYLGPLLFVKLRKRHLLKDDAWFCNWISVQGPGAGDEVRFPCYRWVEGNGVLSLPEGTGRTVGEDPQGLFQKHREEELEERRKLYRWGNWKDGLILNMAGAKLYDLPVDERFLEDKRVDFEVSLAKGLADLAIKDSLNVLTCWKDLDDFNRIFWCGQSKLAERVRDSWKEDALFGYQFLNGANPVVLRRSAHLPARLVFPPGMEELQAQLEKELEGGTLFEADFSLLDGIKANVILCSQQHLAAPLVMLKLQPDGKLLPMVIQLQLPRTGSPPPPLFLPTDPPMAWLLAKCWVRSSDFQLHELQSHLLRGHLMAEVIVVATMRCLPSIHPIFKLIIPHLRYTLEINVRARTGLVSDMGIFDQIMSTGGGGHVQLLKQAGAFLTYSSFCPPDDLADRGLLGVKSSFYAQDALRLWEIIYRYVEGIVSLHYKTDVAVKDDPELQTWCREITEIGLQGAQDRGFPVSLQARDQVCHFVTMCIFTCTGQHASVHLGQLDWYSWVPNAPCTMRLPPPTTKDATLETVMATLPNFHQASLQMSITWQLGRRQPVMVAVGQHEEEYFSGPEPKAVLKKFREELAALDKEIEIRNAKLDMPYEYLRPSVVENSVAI
How it was run: (§2)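 PMNL isolated from heparinized blood of fasted healthy donors by dextran sedimentation and Nycoprep centrifugation, with hypotonic lysis of erythrocytes. Cells at 5 × 10⁶ in 1 ml PBS pH 7.4 with 1 mg/ml glucose and 1 mM CaCl₂, preincubated 15 min at 37 °C with compound or 0.1% DMSO vehicle, then stimulated 10 min at 37 °C. 12-HETE or 15-HETE formation measured.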

[3] = target: T1, Polyunsaturated fatty acid 5-lipoxygenase; test: Inhibition of 5-LOX in A23187-stimulated human blood PMNL assessed as reduction in lipoxygenase products formation in presence of arachidonic acid pre-incubated for 15 mins followed by stimulation with A23187 for 10 mins by RP-HPLC based cell based assay; how it was run: as §1
[4] = target: T3, Polyunsaturated fatty acid lipoxygenase ALOX12 (Homo sapiens) (UniProt P18054); test: Inhibition of 12-LOX in human blood PMNL assessed as remaining activity by measuring 12-HETE synthesis at 10 uM; how it was run: as §2
T3 sequence (whole entry): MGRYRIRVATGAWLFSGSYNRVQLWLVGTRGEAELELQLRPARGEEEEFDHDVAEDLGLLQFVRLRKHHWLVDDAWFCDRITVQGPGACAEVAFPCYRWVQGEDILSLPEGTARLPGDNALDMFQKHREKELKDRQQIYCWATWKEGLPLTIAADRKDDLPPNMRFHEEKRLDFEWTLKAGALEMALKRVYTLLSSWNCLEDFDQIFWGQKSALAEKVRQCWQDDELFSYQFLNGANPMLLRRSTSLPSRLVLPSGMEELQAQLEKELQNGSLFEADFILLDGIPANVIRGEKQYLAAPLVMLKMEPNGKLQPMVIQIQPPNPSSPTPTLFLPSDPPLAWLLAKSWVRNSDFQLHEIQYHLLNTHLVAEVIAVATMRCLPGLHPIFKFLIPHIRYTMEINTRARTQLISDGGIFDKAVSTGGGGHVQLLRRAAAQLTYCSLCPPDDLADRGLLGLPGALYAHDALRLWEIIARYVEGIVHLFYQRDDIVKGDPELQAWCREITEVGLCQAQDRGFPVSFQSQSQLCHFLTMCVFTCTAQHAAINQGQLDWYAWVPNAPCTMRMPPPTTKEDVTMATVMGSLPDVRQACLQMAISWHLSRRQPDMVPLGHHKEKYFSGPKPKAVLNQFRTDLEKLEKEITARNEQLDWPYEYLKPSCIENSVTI

[5] = target: T1, Polyunsaturated fatty acid 5-lipoxygenase; test: Inhibition of human recombinant 5-LOX expressed in Escherichia coli BL21 incubated for 10 mins in presence of arachidonic acid by RP-HPLC based cell-free assay
How it was run: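 Recombinant human 5-LO, semi-purified from a 40,000 × g lysate supernatant on ATP-agarose, diluted in ice-cold PBS with 1 mM EDTA and 1 mM ATP. Preincubated 10 min at 4 °C with compound or 0.1% DMSO, warmed 30 s at 37 °C, then started with 2 mM CaCl₂ plus 20 µM AA. Reaction 10 min at 37 °C, stopped with cold methanol, products by RP-HPLC. IC₅₀ from 4–5 concentrations.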

[6] = target: T4, Polyunsaturated fatty acid 5-lipoxygenase (Homo sapiens) (UniProt P09917); test: Inhibition of 5-LOX in A23187-stimulated human blood PMNL assessed as remaining activity by measuring lipoxygenase products formation at 10 uM in presence of arachidonic acid pre-incubated for 15 mins followed by stimulation with A23187 for 10 mins by RP-HPLC based cell based assay; how it was run: as §1
T4 sequence (whole entry): T1 sequence (P09917 whole entry)

Compound | IC50 [1] [nM] | Activity [2] [%] | IC50 [3] [nM] | Activity [4] [%] | IC50 [5] [nM] | Activity [6] [%]
CCCCCCCCCCCCCC1=C(O)C(=O)C=C(OC)C1=O [Sorgoleone-364] | 770 | 88.1 | 2300 | 73.2 | 920 | 
CCCCCCCCCCCCC1=C(OC)C(=O)C=C(OC)C1=O | 630 | 127 | 490 | 138 | 610 | 
CCCCCCCCCCCCC1=C(O)C(=O)C=C(OC)C1=O | 560 | 116 | 1100 | 148 | 740 | 
CCCCCCCCCCC1=C(O)C(=O)C=C(OC)C1=O | 590 | 123 | 2700 | 122 | 4300 | 
CCCCCCCCCCCC1=C(O)C(=O)C=C(OC)C1=O [5-O-METHYLEMBELIN] | 680 | 131 | 1300 | 138 | 3800 | 
CCCCCCCCCCCCCCCC1=C(O)C(=O)C=C(O)C1=O | 4300 | 103 | > 10000 | 87.7 | 230 | 61.7
CCCCC1=C(OC)C(=O)C=C(OC)C1=O | 3400 | 103 | 7900 | 103 | 3300 | 
COC1=CC(=O)C(O)=C(C/C=C(\C)CC/C=C(\C)CCC=C(C)C)C1=O | 1900 | 122 | 2400 | 108 | 5600 | 

Compounds with a lower IC50 [1], results first:

IC50 [1] [nM] | Activity [2] [%] | IC50 [3] [nM] | Activity [4] [%] | IC50 [5] [nM] | Activity [6] [%] | Compound
450 | 127 | 1600 | 90.3 | 3300 |  | COC1=CC(=O)C(OC)=C(C/C=C(\C)CCC=C(C)C)C1=O
380 | 125 | 390 | 72.8 | 600 |  | COC1=CC(=O)C(=O)C(C/C=C(\C)CCC=C(C)C)=C1OC
320 | 101 | 1400 | 102 | 2600 |  | CCCCCCC1=C(OC)C(=O)C=C(OC)C1=O
320 | 123 | 570 | 89.6 | 1200 |  | CCCCCCCCC1=C(OC)C(=O)C=C(OC)C1=O
310 | 136 | 1200 | 139 | 1700 |  | COC1=CC(=O)C(OC)=C(C/C=C(\C)CC/C=C(\C)CCC=C(C)C)C1=O
290 | 116 | 1400 | 84.5 | 210 |  | CCCCCCCCCCCCCCC1=C(OC)C(=O)C=C(OC)C1=O
270 | 116 | 490 | 114 | 420 |  | CCCCCCCCCCCCCCC1=C(O)C(=O)C=C(OC)C1=O
